The results in this text go back to ChEMBL document CHEMBL1122660 (J Med Chem, 1984).

Experiment [1] deals with P388. Description: Optimum dose (mg/kg) against P388 leukemic cells. The format is functional, Mus musculus.
In experiment [2] the test system is Mus musculus. As to the kind of experiment: Evaluated for antitumor activity against B-16 melanoma in mice at a dose 2 mg/kg day, ip, on days 1, 4, and 7 against B-16 Melanoma cell. Type of experiment: functional. An outline of the steps:
(§1)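 B-16 melanoma in mice, run at Bristol Laboratories by standard NCI protocols. Compound given ip on days 1, 4 and 7 in Me2SO + buffered saline vehicle; ten mice per dose. Read-outs per dose: %T/C, number of survivors, and weight change.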

The species named for experiment [3] is Mus musculus. Description: Maximum percent T/C (antitumor activity) against P388 leukemia cells for the compound; 144-325. Type of experiment: functional.
The subject of experiment [4] is Mus musculus. As to the kind of experiment: Evaluated for antitumor activity against B-16 melanoma in mice aat a dose 1 mg/kg day, ip,on days 1, 4, and 7 against B-16 Melanoma cell. Type of experiment: functional. An outline of the steps:
as §1

The test system of experiment [5] is Mus musculus. Description: Evaluated for antitumor activity against B-16 melanoma in mice at a dose 4 mg/kg day, ip, on days 1, 4, and 7 against B-16 Melanoma cell. The format is functional. An outline of the steps:
as §1

In experiment [6] the test system is Mus musculus. As to the kind of experiment: Evaluated for antitumor activity against B-16 melanoma in mice at a dose 4 mg/kg day, ip, on days 1, 4, and 7 against B-16 Melanoma cell *-Tumors survivors on day 62. The format is functional.
Experiment [7] deals with Mus musculus. As to the kind of experiment: Evaluated for antitumor activity against B-16 melanoma in mice at a dose 1 mg/kg day, ip, on days 1, 4, and 7 against B-16 Melanoma cell *-Tumors survivors on day 62. Type of experiment: functional.
Experiment [8] deals with Mus musculus. Description: Evaluated for antitumor activity against B-16 melanoma in mice at a dose 2 mg/kg day, ip, on days 1, 4, and 7 against B-16 Melanoma cell *-Tumors survivors on day 62. The format is functional.
The test system of experiment [9] is P388. As to the kind of experiment: Minimum effective dose against P388 leukemic cells. Type of experiment: functional. Particulars: Mus musculus, read-out: MED.
In experiment [10] the test system is Mus musculus. Description: Evaluated for antitumor activity against B-16 melanoma in mice at a dose 1 mg/kg day, ip, on days 1, 4, and 7 against B-16 Melanoma cell. The format is functional. An outline of the steps:
as §1

The subject of experiment [11] is Mus musculus. Description: Evaluated for antitumor activity against B-16 melanoma in mice at a dose 3 mg/kg day, ip, on days 1, 4, and 7 against B-16 Melanoma cell. Type of experiment: functional. An outline of the steps:
as §1

Experiment [12] is filed under the species Mus musculus. As to the kind of experiment: Percentage change in WBC at optimum dose on day 3. The format is functional.
Experiment [13] has as its system Mus musculus. As to the kind of experiment: Evaluated for antitumor activity against B-16 melanoma in mice at a dose 3 mg/kg day, ip, on days 1, 4, and 7 against B-16 Melanoma cell *-Tumors survivors on day 62. Type of experiment: functional.

In the experiment with P388 [1], `CO[C@@]12[C@H](COC(N)=O)C3=C(C(=O)C(C)=C(N)C3=O)N1C[C@@H]1N[C@@H]12` [MITOMYCIN] gave an OD of 3.2 mg/kg. The Average weight gain in the experiment with Mus musculus [2] was 0.5 g; in the experiment with Mus musculus [4], 0.2 g; with Mus musculus [5] it was -0.1; in the experiment with Mus musculus [11], -0.1 g. Besides, the T/C – broadly, the ratio of treated to control – with Mus musculus [2] is 152%; in the experiment listed under Mus musculus [3], 144%; in the experiment with Mus musculus [5] it was 200%; in the experiment with Mus musculus [10] it was 155%; in the experiment with Mus musculus [11] it was 165%. In addition, the Cures in the experiment on Mus musculus [6], with Mus musculus [7], with Mus musculus [8] and in the experiment on Mus musculus [13] was 0 in each case. Moreover, the minimal effective dose in the experiment with P388 [9] came out at 0.2 mg/kg. Also, the Change in the experiment listed under Mus musculus [12] was -42%.
